Test [1] has as its target Substance-P receptor (Cavia porcellus) (UniProt P30547). In words: Antagonist activity at NK1 receptor in guinea pig ileum assessed as inhibition of substance P-induced muscle contraction. The class given is tissue-based.
The target of test [2] is Mu-type opioid receptor (Cavia porcellus) (UniProt P97266). In words: Agonist activity at mu opioid receptor in guinea pig ileum assessed as inhibition of electrically-stimulated muscle contraction at 1 uM. The class given is tissue-based.
The next test concerns the target Substance-P receptor (Homo sapiens, UniProt P25103). In words: Displacement of [3H]substance P from human NK1 receptor expressed in CHO cells. The class given is cell-based. A general note: Displacement assays read how much labelled ligand stays bound in the presence of the test substance.
Test [3] concerns Rattus norvegicus. Nature of the test: Antiallodynic activity in intrathecally dosed spinal nerve ligated Sprague-Dawley rat assessed as attenuation of SNL-induced tactile allodynia. The class given is functional, organism-based. The gist of the method: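 Spinal nerve ligated rats given intrathecal doses, expressed as µg/5 µL, with 10% DMSO/water as vehicle; tactile allodynia measured by von Frey and compared with vehicle over time.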

The subject of test [4] is Rattus norvegicus. Nature of the test: Antinociceptive activity in Sprague-Dawley rat assessed as […] at 10 ug/5 uL administered intrathecally. The class given is functional, organism-based. The gist of the method: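 Non-injured rats given intrathecal 10 µg/5 µL in 10% DMSO/90% distilled water; hind paw withdrawal latency to radiant heat (Hargreaves) read 15 min after injection and compared with vehicle.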

The test system of test [5] is Rattus norvegicus. Nature of the test: Antiallodynic activity in po dosed spinal nerve ligated Sprague-Dawley rat assessed as attenuation of SNL-induced tactile allodynia. The test is classed as functional, organism-based. The method in brief:
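Spinal nerve ligated rats dosed orally; tactile (von Frey) and thermal hypersensitivity compared with vehicle.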

Calls of active or inactive are those of the source. The calls are words filed in the database; no cut-off is given here. Non-standard residues stand in square brackets, D forms with d. Residues, ends and D or L forms follow the SMILES beside them. *: point of attachment. OBzl(3,5-(CF3)2) = FC(F)(F)c1cc(CO*)cc(C(F)(F)F)c1

Chain of Substance-P receptor (Cavia porcellus) (P30547 whole entry): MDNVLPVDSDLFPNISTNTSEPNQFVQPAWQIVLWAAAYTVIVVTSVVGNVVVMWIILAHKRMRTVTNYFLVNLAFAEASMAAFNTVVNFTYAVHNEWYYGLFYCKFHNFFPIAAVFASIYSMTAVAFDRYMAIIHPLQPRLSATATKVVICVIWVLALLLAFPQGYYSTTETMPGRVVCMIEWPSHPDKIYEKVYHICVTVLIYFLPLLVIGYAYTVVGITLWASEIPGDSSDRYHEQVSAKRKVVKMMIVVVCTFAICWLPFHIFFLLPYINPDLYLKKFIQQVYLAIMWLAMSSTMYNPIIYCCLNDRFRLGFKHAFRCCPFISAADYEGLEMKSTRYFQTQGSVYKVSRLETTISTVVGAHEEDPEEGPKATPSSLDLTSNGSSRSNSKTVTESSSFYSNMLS
Chain of Mu-type opioid receptor (Cavia porcellus) (P97266 whole entry): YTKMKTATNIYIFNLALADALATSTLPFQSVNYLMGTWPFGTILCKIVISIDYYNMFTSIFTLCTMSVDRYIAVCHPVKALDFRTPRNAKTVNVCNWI
Chain of Substance-P receptor (P25103 whole entry): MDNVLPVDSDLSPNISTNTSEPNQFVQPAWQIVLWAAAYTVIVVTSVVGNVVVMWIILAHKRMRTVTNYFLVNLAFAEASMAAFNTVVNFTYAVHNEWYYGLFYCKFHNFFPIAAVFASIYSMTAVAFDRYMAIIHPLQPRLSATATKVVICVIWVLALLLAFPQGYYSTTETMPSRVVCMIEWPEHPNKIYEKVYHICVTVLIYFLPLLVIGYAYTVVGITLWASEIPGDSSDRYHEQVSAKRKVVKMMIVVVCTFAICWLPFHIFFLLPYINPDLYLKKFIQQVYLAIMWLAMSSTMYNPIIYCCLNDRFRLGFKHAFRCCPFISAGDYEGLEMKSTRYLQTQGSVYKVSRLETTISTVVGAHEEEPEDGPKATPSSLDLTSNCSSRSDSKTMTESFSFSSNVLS

On to `C[C@@H](NC(=O)[C@@H](N)Cc1ccc(O)cc1)C(=O)NCC(=O)N[C@@H](Cc1ccccc1)C(=O)N1CCCC1C(=O)N[C@@H](Cc1c[nH]c2ccccc12)C(=O)OCc1cc(C(F)(F)F)cc(C(F)(F)F)c1` (single isomer, unassigned), for which the Ke in test [1] is 1.8 nM.
By inhibition is commonly meant the share of the control response that was lost under treatment. Take `CSCC[C@H](NC(=O)[C@H](Cc1ccccc1)NC(=O)CNC(=O)[C@@H](C)NC(=O)[C@@H](N)Cc1ccc(O)cc1)C(=O)N1CCC[C@@H]1C(=O)N[C@@H](CC(C)C)C(=O)N[C@@H](Cc1c[nH]c2ccccc12)C(=O)OCc1cc(C(F)(F)F)cc(C(F)(F)F)c1`: in test [1], the Ke amounted to 29 nM. Further, the inhibition in test [2] came out at 25%.
Turning to `CSCC[C@H](NC(=O)[C@H](Cc1ccccc1)NC(=O)CNC(=O)[C@@H](C)NC(=O)[C@@H](N)Cc1ccc(O)cc1)C(=O)NC1(C(=O)N[C@@H](CC(C)C)C(=O)N[C@@H](Cc2c[nH]c3ccccc23)C(=O)OCc2cc(C(F)(F)F)cc(C(F)(F)F)c2)CCCC1`, the Ke in test [1] amounted to 2 nM.
For `CC(C)C[C@H](NC(=O)[C@H](Cc1ccccc1)NC(=O)CNC(=O)[C@@H](C)NC(=O)[C@@H](N)Cc1ccc(O)cc1)C(=O)N[C@@H](Cc1c[nH]c2ccccc12)C(=O)OCc1cc(C(F)(F)F)cc(C(F)(F)F)c1` (H-Y[dA]GFLW-{OBzl(3,5-(CF3)2)}), in test [1], the Ke turned out to be 2 nM.
What is called Ki is the equilibrium dissociation constant of an inhibitor or competing ligand from its target. Lower therefore signals a stronger hold on the target. As to `CSCC[C@H](NC(=O)[C@H](Cc1ccccc1)NC(=O)CNC(=O)[C@@H](C)NC(=O)[C@@H](N)Cc1ccc(O)cc1)C(=O)NC(C)(C)C(=O)N[C@@H](CC(C)C)C(=O)N[C@@H](Cc1c[nH]c2ccccc12)C(=O)OCc1cc(C(F)(F)F)cc(C(F)(F)F)c1`, the Ke in test [1] is 12 nM. The molecule further had a Ki on Substance-P receptor of 0.12 nM.
Regarding `CSCC[C@H](NC(=O)[C@H](Cc1ccccc1)NC(=O)CNC(=O)[C@@H](C)NC(=O)[C@@H](N)Cc1ccc(O)cc1)C(=O)N[C@@H](C)C(=O)N[C@@H](CC(C)C)C(=O)N[C@@H](Cc1c[nH]c2ccccc12)C(=O)OCc1cc(C(F)(F)F)cc(C(F)(F)F)c1` (H-Y[dA]GFMALW-{OBzl(3,5-(CF3)2)}), the Ke in test [1] amounted to 380 nM.
In the case of `C[C@@H](NC(=O)[C@@H](N)Cc1ccc(O)cc1)C(=O)NCC(=O)N[C@@H](Cc1ccccc1)C(=O)NCC(=O)N[C@@H](Cc1c[nH]c2ccccc12)C(=O)OCc1cc(C(F)(F)F)cc(C(F)(F)F)c1` (H-Y[dA]GFGW-{OBzl(3,5-(CF3)2)}), the Activity entry in the test on Rattus norvegicus [3] was “Dose-dependent effect”. In addition, in test [1], the Ke turned out to be 59 nM. Also, in the test with Rattus norvegicus [4], the result was Active. Besides, in the test on Rattus norvegicus [5], the result was inactive.

Values taken from ChEMBL document CHEMBL2417362, “Truncation of the peptide sequence in bifunctional ligands with mu and delta opioid receptor agonist and neurokinin 1 receptor antagonist activities” (Bioorg Med Chem Lett, 2013).
